Yeast lifespan up – extends the lifespan of yeast. 130,000 tested, 0.68% active. AID 775. inhibition of the nicotinamide effect, % at 10 µM. S. cerevisiae growth with nicotinamide, OD615; deaD strain in restrictive glucose medium;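 active means inhibition above a set limit, placed 3 SD over the median of all compounds, cut at about 26% in these data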;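 further: 0% = nicotinamide-treated wells and 100% = cells grown without nicotinamide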
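assay system = DeaD-strain S. cerevisiae | measured by = absorbance at 615 nm | probe or stimulus = nicotinamide 1.5 mM | buffer or medium = CSMM-D glucose medium, restrictive | times = 48 h at 30 °C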
RAM network inh – inhibitors of the yeast RAM network | S. cerevisiae dse1pr::URA3 reporter, 5-FOA growth OD615, 2 d; analog-sensitive cbk1-as2 kinase mutant strain | inhibition, % at 50 µM | 190,000 tested, 1.8% active | AID 868;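 active means inhibition above a set limit, 3 SD over mean compound inhibition, cut at about 8.4% in these data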;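 further: 0% = DMSO-only wells with no growth and 100% = 10 µM 1-NA-PP1 full growth; inhibition rescues growth on 5-FOA so higher OD means more RAM inhibition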
WT yeast gro inh – growth inhibition of WT yeast, mitochondrial fusion screen; mitochondrial fusion phenotypic screen, WT strain; inhibition, % at 10 µM; 190,000 tested, 2.1% active; AID 1362; in the data active means inhibition above about 58%; tested in S. cerevisiae
BB579 growth dn – reduces growth of yeast BB579 in restrictive medium | S. cerevisiae BB579 growth, OD615, 48 h | inhibition, % at 10 µM | 140,000 tested, 0.51% active | AID 804;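 active means inhibition above a set limit, 3 SD over the mean compound inhibition, cut at about 44% in these data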
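Test system: DeaD yeast strain BB579 / Buffer or medium: restrictive glucose-based CSMM-D medium / Doses: single 10 µM dose / Schedule: 4 h cell preincubation, 48 h compound exposure, 30 °C humidified / Technique: culture absorbance at 615 nm / Controls: amphotericin B positive control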
Starred values were filed as active, the others as inactive; . = no result given. The list is not random: actives were taken first. Their share in the collection is about 4.3%.

SMILES	Yeast lifespan up	RAM network inh	WT yeast gro inh	BB579 growth dn
Cc1cc(C(=O)COC(=O)c2ccccc2O)c(C)n1Cc1cccs1	-13	9.0*	10	-48
Cc1cccc(NC(=O)c2sc(C)nc2C)c1	.	-1	-13	-16
COc1ccc(S(=O)(=O)NC2CCCCC2)cc1C	1	-1	-11	-29
CCOc1ccc(/C(O)=C2/C(=O)C(=O)N(CC3CCCO3)C2c2cccs2)cc1 (centres undefined)	-1	3	1	-6
O=C(N/C(=C/C=C\c1ccccc1)C(=O)N1CCOCC1)c1ccc(Br)cc1	.	7	0	.
CC(C)C1Nc2ccc(C(=O)O)cc2C2C=CCC21 (centres undefined)	.	3	-22	.
Oc1ccc(/C=N/n2cc(-c3ccccc3)[nH]c2=S)cc1	.	1	16	.
Cc1ccc(C(=O)OCC(=O)c2c[nH]c3ccccc23)cc1	0	7	4	-23
C1=C(CCNc2ncnc3c2[nH]c2ccccc23)CCCC1	-2	3	87*	-24
O=C(Cn1nnc(-c2ccccc2)n1)NNC(=O)c1ccco1	.	2	-9	.
CC(CCc1ccccc1)NC(=O)C1CCN(S(=O)(=O)N2CCOCC2)CC1 (centres undefined)	1	3	-3	-7
Nc1[nH]nc2nc3ccccc3cc12	.	1	-7	.
CSc1nc(-c2ccco2)nn1C(=O)c1cccs1	-8	4	10	8
N#C/C(=C\c1cccnc1)C(=O)NC1CCCCC1	32*	2	7	-18
CN1CCN(c2ccc(-c3ccc4ccccc4n3)cc2)CC1	.	0	73*	.
CC(C)c1ccc(S(=O)(=O)N2CCCCC2)cc1	.	5	5	.
CC(C)(C)C1CCc2[nH]nc(C(=O)O)c2C1 (centres undefined)	62*	1	-5	-33
O=C(O)c1cn(C2CC2)c2cc(N3CCN(S(=O)(=O)c4ccc5c(c4)OCCO5)CC3)c(F)cc2c1=O	.	2	-11	.
O=C(NCc1ccccc1)c1cccc(COc2cccc(Cl)c2)c1	-11	9.2*	67*	-34
COc1nc(N2CCCCCC2)nc(N2CCCCCC2)n1	5	1	64*	-43
CN1C=C/C(=C\c2cc[n+](C)c3ccccc23)c2ccccc21	.	0	69*	.
CC(C)CNC(=O)CSc1nnc(CN2CCCCCC2=O)n1-c1ccccn1	29*	1	-2	4
CCC(=O)Nc1ccccc1C(=O)OC(c1ccccc1)c1ccccc1	-6	4	42	-4
COc1ccc(Nc2nnc(SCC3CCCCO3)s2)cc1 (centres undefined)	.	0	5	.
O=C(c1ccccc1F)c1cc2c(cc1[N+](=O)[O-])OCCO2	.	1	13	.
SMILES	Yeast lifespan up	RAM network inh	WT yeast gro inh	BB579 growth dn
Cc1cc(C)n(CC(O)Cn2c3ccc(Cl)cc3c3cc(Cl)ccc32)c(=O)n1 (centres undefined)	-9	1	97*	-32
CCc1c(C)sc2nc(C(C)C)nc(SCC(=O)N3CCc4ccccc4C3)c12	2	7	61*	-78
CN(C)CCCNS(=O)(=O)c1ccc(Oc2ncc(C(F)(F)F)cc2Cl)cc1	0	0	0	-83
Cc1ccccc1-n1nnnc1SCC(N)=O	-6	4	2	8
Cc1ccc(CN2CCN(/N=C\C=C\c3ccccc3)CC2)cc1	.	0	29	.
O=C(CN1C(=O)NC2(CCCCC2)C1=O)NCc1cccs1	1	2	-10	-29
O=C(COC(=O)c1cccc(Cl)c1)Nc1cc(Cl)ccc1Oc1ccccc1	13	10*	19	-50
CN(C)S(=O)(=O)Oc1ccsc1C(=O)Nc1ccc(Cl)c(Cl)c1	-7	4	45	-19
CCc1ccc(CC2S/C(=C(\C#N)C(C)=O)NC2=O)cc1 (centres undefined)	44*	3	12	-3
FC(F)(F)c1ccc(CSc2nccn2-c2ccccc2)cc1	0	0	63*	-25
CCC(C)c1ccc(OCCn2ccnc2)cc1 (centres undefined)	2	2	71*	-13
Cc1ccc(NC(=O)CSc2nnc(-c3cccs3)o2)cc1S(=O)(=O)N(C)C	.	1	1	.
Cc1[nH]nc(SCC(=O)NCc2ccc(Cl)cc2)c1[N+](=O)[O-]	2	4	-1	-26
COc1ccc(S(=O)(=O)N2CCC(C(=O)N3CCOCC3)CC2)cc1Cl	.	2	-8	.
CCc1ccc(CN2CCN(C(=O)c3cccc(OC)c3OC)CC2)cc1	.	0	-3	-7

Screening data (PubChem BioAssay)
